Experimental data pooled from the literature.
Protocols differ between the studies behind these lines.
Target: Dual specificity protein kinase CLK1 (CLK1, Homo sapiens, UniProt P49759)

COc1cc(Nc2ncc(F)c(Nc3ccc4c(n3)NC(=O)C(C)(C)O4)n2)cc(OC)c1OC — inhibition (binding, competition with immobilised ligand; 10 µM): 92%
Cn1cncc1[C@@](O)(COc1ccc(C#N)cc1-c1ccc(OC(F)(F)F)cc1)c1ccc(C#N)cc1 — remaining binding (cell-free assay, competition with immobilised ligand; 1 µM): 100%
CC(C)(C)c1cc(C=C(C#N)C#N)cc(Br)c1O — remaining activity (enzyme activity, inhibitor; 0.5 µM): 112%
COc1ncccc1-c1cnn2ccc(N3CCN(C(=O)OC(C)C)CC3)nc12 — remaining binding (binding, competition with immobilised ligand; 1 µM): 81%
C#Cc1n[nH]c2c(-c3cn([C@@H](C)c4ccccn4)c(=O)[nH]c3=O)cc(F)cc12 — inhibition (enzyme activity, inhibitor; 0.1 µM): 4.1%
Cn1cc(-c2cc(F)cc(N3CCn4c(cc5c4CCCC5)C3=O)c2CO)cc(Nc2ccc(N3CCN(C4COC4)CC3)cn2)c1=O — inhibition (enzyme activity, inhibitor; 0.1 µM): 11%
O=c1[nH]c2ccccc2n1C1CCN(Cc2ccc(-c3[nH]c4cc5ncnc5cc4nc3-c3ccccc3)cc2)CC1 — remaining signal (cell-free assay; 0.5 µM): 109%
Nc1ncc(-c2nc(N3CCOCC3)nc(N3CCOCC3)n2)c(C(F)F)n1 — remaining binding (binding, competition with immobilised ligand; 10 µM): 58%
Cc1nn(C)cc1-c1nc2c(N3CCN(Cc4ccc(Cl)cc4)CC3)c(Cl)cnc2[nH]1 — remaining binding (binding, competition with immobilised ligand; 1 µM): 63%
